Measurements as given in ChEMBL document CHEMBL4819034, “Tricyclic-Carbocyclic RORγt Inverse Agonists-Discovery of BMS-986313” (J Med Chem, 2021).

Tests used:
[1] = Metabolic stability in mouse liver microsomes assessed as parent compound remaining; assay type: ADME, Microsome
Procedure, shortened: (§1)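 Test compound at 0.5 μM initial concentration incubated with human, mouse or rat liver microsomes (protein 1 mg/mL). Metabolic stability reported as percent of parent compound remaining after incubation.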

[2] = Metabolic stability in human liver microsomes assessed as parent compound remaining; assay type: ADME, Microsome; procedure, shortened: as §1
[3] = Metabolic stability in rat liver microsomes assessed as parent compound remaining; assay type: ADME, Microsome; procedure, shortened: as §1
[4] = Half life in dog liver microsomes; assay type: ADME, Canis lupus familiaris, Microsome
Procedure, shortened: (§2)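 Liver microsome half-life (min) measured in human, mouse, rat, dog and cyno liver microsomes.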

[5] = Half life in rat liver microsomes; assay type: ADME, Microsome; procedure, shortened: as §2
[6] = target: T1, Nuclear receptor ROR-gamma (Homo sapiens, UniProt P51449); assay: Inverse agonist activity at recombinant full-length human Gal4-fused RORgammat expressed in human Jurkat cells incubated for 18 hrs by steady-glo luciferase reporter gene assay; assay type: cell-based
T1 sequence (P51449 whole entry): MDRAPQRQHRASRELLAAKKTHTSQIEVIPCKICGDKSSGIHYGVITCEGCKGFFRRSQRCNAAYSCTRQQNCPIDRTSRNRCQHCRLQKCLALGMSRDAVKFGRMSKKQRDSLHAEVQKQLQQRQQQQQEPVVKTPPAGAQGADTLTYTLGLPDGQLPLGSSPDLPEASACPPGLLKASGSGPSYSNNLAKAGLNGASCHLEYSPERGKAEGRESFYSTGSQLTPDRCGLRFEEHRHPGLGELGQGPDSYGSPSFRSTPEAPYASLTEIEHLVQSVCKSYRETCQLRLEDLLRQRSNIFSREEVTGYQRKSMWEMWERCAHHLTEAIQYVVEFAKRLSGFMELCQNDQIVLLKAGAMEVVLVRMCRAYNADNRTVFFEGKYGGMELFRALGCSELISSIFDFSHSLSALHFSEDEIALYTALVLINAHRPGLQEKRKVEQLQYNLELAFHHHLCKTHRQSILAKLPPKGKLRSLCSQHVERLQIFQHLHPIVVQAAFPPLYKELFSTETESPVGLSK

[7] = target: T1, Nuclear receptor ROR-gamma; assay: Inverse agonist activity at RORgammat in CD3 and CD28-stimulated human whole blood assessed as suppression of IL17 preincubated for 1 hr followed by CD3 and CD28 stimulation measured after 20 hrs by AlphaLISA method; assay type: tissue-based
[8] = Half life in human liver microsomes; assay type: ADME, Microsome; procedure, shortened: as §2
[9] = Permeability across apical to basolateral membrane in human Caco-2 cells; assay type: ADME, cell-based; conditions: read-out: permeability
Procedure, shortened: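 Caco-2 monolayer permeability, apical-to-basolateral direction (Pc, nm/s). An efflux ratio is also reported.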

[10] = Half life in cynomolgus monkey liver microsomes; assay type: ADME, Macaca fascicularis, Microsome; procedure, shortened: as §2
[11] = Half life in mouse liver microsomes; assay type: ADME, Microsome; procedure, shortened: as §2

| Stabilty [1] | Stabilty [2] | Stabilty [3] | Structure (SMILES) | other results |
| --- | --- | --- | --- | --- |
| 32% | 40% | 10% | CNC(=O)N[C@@H]1CC[C@@]2(S(=O)(=O)c3ccc(F)cc3)c3ccc(C(F)(C(F)(F)F)C(F)(F)F)cc3CC[C@@H]12 | – |
| 93% | 97% | 41% | O=C(NCCO)N[C@@H]1CC[C@@]2(S(=O)(=O)c3ccc(F)cc3)c3ccc(C(F)(C(F)(F)F)C(F)(F)F)cc3CC[C@@H]12 | – |
| 93% | 100% | 10% | CC(=O)NCC(=O)N[C@@H]1CC[C@@]2(S(=O)(=O)c3ccc(F)cc3)c3ccc(C(F)(C(F)(F)F)C(F)(F)F)cc3CC[C@@H]12 | – |
| 65% | 82% | 34% | O=C(CO)N[C@@H]1CC[C@@]2(S(=O)(=O)c3ccc(F)cc3)c3ccc(C(F)(C(F)(F)F)C(F)(F)F)cc3CC[C@@H]12 | – |
| 90% | – | 100% | CC(=O)N[C@@H]1CC[C@@]2(S(=O)(=O)c3ccc(F)cc3)c3ccc(C(F)(C(F)(F)F)C(F)(F)F)cc3CC[C@@H]12 | – |
| 85% | 98% | 89% | CC(C)(N)CC(=O)N[C@@H]1CC[C@@]2(S(=O)(=O)c3ccc(F)cc3)c3ccc(C(F)(C(F)(F)F)C(F)(F)F)cc3CC[C@@H]12 | – |
| – | 54% | 42% | CC(C)(O)CNC(=O)N[C@@H]1CC[C@@]2(S(=O)(=O)c3ccc(F)cc3)c3ccc(C(F)(C(F)(F)F)C(F)(F)F)cc3CC[C@@H]12 | – |
| 70% | 71% | 14% | C[C@@H](O)C(=O)N[C@@H]1CC[C@@]2(S(=O)(=O)c3ccc(F)cc3)c3ccc(C(F)(C(F)(F)F)C(F)(F)F)cc3CC[C@@H]12 | – |
| 100% | 80% | 100% | CC(C)(N)C(=O)N[C@@H]1CC[C@@]2(S(=O)(=O)c3ccc(F)cc3)c3ccc(C(F)(C(F)(F)F)C(F)(F)F)cc3CC[C@@H]12 | EC50 [6]: 30 nM; EC50 [7]: 164 nM |
| 86% | 97% | 90% | CC(C)(O)CC(=O)N[C@@H]1CC[C@@]2(S(=O)(=O)c3ccc(F)cc3)c3ccc(C(F)(C(F)(F)F)C(F)(F)F)cc3CC[C@@H]12 | – |

Continued, compound first:

| Structure (SMILES) | Stabilty [1] | Stabilty [2] | Stabilty [3] | other results |
| --- | --- | --- | --- | --- |
| O=C(N[C@@H]1CC[C@@]2(S(=O)(=O)c3ccc(F)cc3)c3ccc(C(F)(C(F)(F)F)C(F)(F)F)cc3CC[C@@H]12)C1(O)CCOCC1 | 75% | 100% | 66% | – |
| O=C(N[C@@H]1CC[C@@]2(S(=O)(=O)c3ccc(F)cc3)c3ccc(C(F)(C(F)(F)F)C(F)(F)F)cc3CC[C@@H]12)C1(O)CCCCC1 | 56% | 50% | 22% | – |
| CC(=O)N1CCC(C(=O)N[C@@H]2CC[C@@]3(S(=O)(=O)c4ccc(F)cc4)c4ccc(C(F)(C(F)(F)F)C(F)(F)F)cc4CC[C@@H]23)CC1 | 67% | 61% | 100% | – |
| CC(C)(O)CNC(=O)[C@@H]1CC[C@@]2(S(=O)(=O)c3ccc(F)cc3)c3ccc(C(F)(C(F)(F)F)C(F)(F)F)cc3CC[C@@H]12 | – | – | – | half-life [4]: 27 min; half-life [5]: 18 min |
| CN(C(=O)C(C)(C)O)[C@@H]1CC[C@@]2(S(=O)(=O)c3ccc(F)cc3)c3ccc(C(F)(C(F)(F)F)C(F)(F)F)cc3CC[C@@H]12 | – | – | – | EC50 [6]: 45 nM; EC50 [7]: 2730 nM |
| CS(=O)(=O)N[C@@H]1CC[C@@]2(S(=O)(=O)c3ccc(F)cc3)c3ccc(C(F)(C(F)(F)F)C(F)(F)F)cc3CC[C@@H]12 | – | – | – | EC50 [6]: 7.3 nM; EC50 [7]: 157 nM |
| CC(C)(C(=O)N[C@@H]1CC[C@@]2(S(=O)(=O)c3ccc(F)cc3)c3ccc(C(F)(C(F)(F)F)C(F)(F)F)cc3CC[C@@H]12)N1CCNCC1 | 78% | 74% | 97% | EC50 [6]: 63 nM |
| [2H]C([2H])([2H])N1C(=O)C(O)CC1C(=O)N[C@@H]1CC[C@@]2(S(=O)(=O)c3ccc(F)cc3)c3ccc(C(F)(C(F)(F)F)C(F)(F)F)cc3CC[C@@H]12 (single isomer, unassigned) | 100% | 99% | 100% | EC50 [6]: 12.3 nM; EC50 [7]: 134 nM |
| [2H]C([2H])([2H])N1C(=O)C(F)CC1C(=O)N[C@@H]1CC[C@@]2(S(=O)(=O)c3ccc(F)cc3)c3ccc(C(F)(C(F)(F)F)C(F)(F)F)cc3CC[C@@H]12 (single isomer, unassigned) | 86% | 100% | 100% | half-life [4]: 120 min; half-life [8]: 46 min; Papp A→B [9]: 9.2 ×10⁻⁶ cm/s; half-life [10]: 24 min; half-life [11]: 38 min; half-life [5]: 56 min |
| O=C(N[C@@H]1CC[C@@]2(S(=O)(=O)c3ccc(F)cc3)c3ccc(C(F)(C(F)(F)F)C(F)(F)F)cc3CC[C@@H]12)C1(O)CCNCC1 | 88% | 100% | 83% | – |
| CC(C)(C(=O)N[C@@H]1CC[C@@]2(S(=O)(=O)c3ccc(F)cc3)c3ccc(C(F)(C(F)(F)F)C(F)(F)F)cc3CC[C@@H]12)N1CCOCC1 | 0.3% | 0.3% | 0.4% | – |
